# Assay results gathered from unrelated publications.
# Compare with care: the assays were run in different laboratories.
# Target: Serine/threonine-protein kinase mTOR (MTOR, Homo sapiens, UniProt P42345)
SMILES,observed,action,technique,concentration,endpoint,value
CC(C)CCn1c(SCC(=O)Nc2ccccc2C(F)(F)F)nc2nccnc2c1=O,enzyme activity,inhibitor,,10 µM,inhibition,< 20%
CCCOc1ccc(OC)c(F)c1C(=O)c1ccc(C(=O)N[C@@H]2CNC[C@H]2NC(=O)c2ccc3[nH]ncc3c2)cc1,enzyme activity,inhibitor,,10 µM,remaining activity,86%
CS(=O)(=O)NCC[C@H](NC(=O)c1cncc2c1cnn2-c1ccc(F)cc1)c1ccnc(S(C)(=O)=O)c1,cell-free assay,,competition with immobilised ligand,1 µM,remaining binding,88%
CC(C)(C)c1nc2c(s1)c1nc(N)ncc1c1ccc(NS(=O)(=O)c3c(F)cccc3F)c(F)c12,enzyme activity,inhibitor,radiometric,1 µM,remaining activity,103%
Cc1noc([C@H]2C[C@@H](c3ccc(C(F)(F)F)cc3)CN(C(=O)N3CCS(=O)(=O)C3)C2)n1,cell-free assay,,competition with immobilised ligand,1 µM,remaining binding,92%
COc1cc(Cl)c(C(=O)N[C@@H](CN[C@H]2CC[C@@H](N)CC2)Cc2ccc(C#N)cc2)cc1-c1ccc(CN[C@H](C)c2ccc(C)cc2)o1,enzyme activity,inhibitor,,1 µM,remaining activity,98%
COc1cc2ncnc(Nc3ccc(Oc4ccccc4)c(C)c3C)c2cc1OC,enzyme activity,inhibitor,,1 µM,inhibition,0%
C=CC(=O)Nc1cc(Nc2nccc(Nc3cc(Cl)c(F)cc3C(C)(C)O)n2)c(OC)cc1N1CC[C@@H](N(C)C)C1,enzyme activity,inhibitor,,1 µM,inhibition,6%
CN1CC(Oc2cnc(C#N)cc2-c2ccn3nc(NC(=O)C4CC4)cc3c2)C1,enzyme activity,inhibitor,,1 µM,inhibition,1%
COCCOc1nc(-c2ccc(Cl)nc2)nc2c1CN(C(=O)c1ncn3ccccc13)CC2,cell-free assay,,competition with immobilised ligand,0.1 µM,remaining binding,97%
Nc1ncnc2occ(-c3ccc(NC(=O)Nc4cc(C(F)(F)F)ccc4F)cc3)c12,enzyme activity,inhibitor,,20 µM,remaining activity,74%
Cc1cnc(NC2CCOCC2)nc1-n1cnc(C(=O)NC(CN)c2cc(F)cc(Cl)c2)c1 (centres unmarked),enzyme activity,inhibitor,radiometric,1 µM,remaining activity,82%
Cn1cc(Cl)c2c(Oc3c(F)cc(Nc4cc(Cl)nc(N)n4)cc3F)ccnc21,cell-free assay,,competition with immobilised ligand,0.1 µM,remaining binding,85%
CS(=O)(=O)Nc1cccc(-c2csc(NC(=O)CSc3nc4nccnc4c(=O)n3CCc3ccccc3)n2)c1,enzyme activity,inhibitor,,10 µM,inhibition,1%
CN(c1nccc(-c2cnn3ncccc23)n1)C1CC1,cell-free assay,,,1 µM,remaining signal,100%
CNCc1ccc(-c2cc(-c3nc(-c4ccc(S(=O)(=O)C(C)C)cc4)cnc3N)on2)cc1,enzyme activity,inhibitor,,0.4 µM,inhibition,0%
CCc1ccccc1C(=O)Nc1n[nH]c2c(C)c(F)c(C3C(C#N)=C(C)N(C)C(C)=C3C#N)cc12,cell-free assay,,competition with immobilised ligand,1 µM,remaining binding,100%
